pIC50: −log10 of the molar value.

Experiment [1] deals with Sodium-dependent dopamine transporter (Rattus norvegicus, UniProt P23977). Nature of the experiment: Binding affinity at dopamine transporter from rat striatal membrane tissue by [3H]CFT displacement. It is filed as tissue-based, Striatum. The gist of the method: (§1)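 Rat striatal P2 membranes: tissue homogenised in 0.32 M sucrose, pellet polytronned in ice-cold 35 mM sodium phosphate, pH 7.4. Incubation 2 h on ice, final sodium phosphate 30 mM, final DMSO 0.5%. Five inhibitor concentrations set after range-finding. Mean ± SEM of 3–5 (DAT, [3H]CFT) or 2–3 (SERT, [3H]citalopram) independent experiments, each in triplicate.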

The target of experiment [2] is Sodium-dependent serotonin transporter (Rattus norvegicus, UniProt P31652). Nature of the experiment: Binding affinity at serotonin transporter from rat brain striatal membrane by [3H]citalopram displacement. The experiment is classed as tissue-based. The method in brief: as §1
In experiment [3] the target is Monoamine transporters; serotonin & dopamine (Rattus norvegicus) (UniProt P31652+P23977). Nature of the experiment: Selectivity for serotonin and dopamine transporters. The experiment is classed as protein assay.
Chain of Monoamine transporters; serotonin & dopamine (Rattus norvegicus) (P23977 whole entry, looked up): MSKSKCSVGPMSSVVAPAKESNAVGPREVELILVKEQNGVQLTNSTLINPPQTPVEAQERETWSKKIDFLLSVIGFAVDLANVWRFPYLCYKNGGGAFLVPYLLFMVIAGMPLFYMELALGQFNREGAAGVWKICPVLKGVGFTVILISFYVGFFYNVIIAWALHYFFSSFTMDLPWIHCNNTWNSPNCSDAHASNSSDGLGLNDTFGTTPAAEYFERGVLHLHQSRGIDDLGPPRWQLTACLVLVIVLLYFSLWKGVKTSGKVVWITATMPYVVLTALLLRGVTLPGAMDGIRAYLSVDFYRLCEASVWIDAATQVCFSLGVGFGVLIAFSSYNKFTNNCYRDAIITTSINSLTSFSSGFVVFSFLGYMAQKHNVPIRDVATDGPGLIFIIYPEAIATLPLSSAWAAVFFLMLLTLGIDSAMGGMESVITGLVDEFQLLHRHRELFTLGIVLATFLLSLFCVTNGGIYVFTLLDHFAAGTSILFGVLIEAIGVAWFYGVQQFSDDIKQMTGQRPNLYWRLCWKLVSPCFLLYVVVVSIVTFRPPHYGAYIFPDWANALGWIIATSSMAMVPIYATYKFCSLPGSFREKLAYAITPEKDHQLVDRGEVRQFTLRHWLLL
Chain of Monoamine transporters; serotonin & dopamine (Rattus norvegicus) (P31652 whole entry, looked up): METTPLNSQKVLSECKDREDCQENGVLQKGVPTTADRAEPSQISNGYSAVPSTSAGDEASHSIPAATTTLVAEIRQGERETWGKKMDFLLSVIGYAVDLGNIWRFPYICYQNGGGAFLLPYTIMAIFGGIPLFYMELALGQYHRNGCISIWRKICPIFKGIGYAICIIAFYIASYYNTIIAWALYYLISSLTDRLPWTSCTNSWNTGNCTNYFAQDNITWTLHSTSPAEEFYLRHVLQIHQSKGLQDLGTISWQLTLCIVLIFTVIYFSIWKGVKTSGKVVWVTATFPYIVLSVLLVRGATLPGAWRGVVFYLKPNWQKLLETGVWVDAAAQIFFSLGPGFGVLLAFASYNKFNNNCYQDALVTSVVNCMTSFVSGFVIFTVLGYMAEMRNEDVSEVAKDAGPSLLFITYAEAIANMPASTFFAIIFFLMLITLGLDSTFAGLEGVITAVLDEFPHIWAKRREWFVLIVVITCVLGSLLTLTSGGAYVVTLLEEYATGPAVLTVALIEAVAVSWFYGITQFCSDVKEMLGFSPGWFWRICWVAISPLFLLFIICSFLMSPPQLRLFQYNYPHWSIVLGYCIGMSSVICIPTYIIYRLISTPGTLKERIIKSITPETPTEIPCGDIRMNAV

Chain of Sodium-dependent serotonin transporter (P31652 whole entry): as the sequence (P31652 whole entry, looked up) above
Chain of Sodium-dependent dopamine transporter (P23977 whole entry): as the sequence (P23977 whole entry, looked up) above

In general, pIC50 refers to the IC50 on a negative log10 scale, so that one unit is a factor of ten. High values mean a small IC50, low ones a large IC50. For `c1ccc(CN2CCC(COC(c3ccccc3)c3ccccc3)CC2)cc1`, the figures for the pIC50 in experiment [1] and in experiment [2] were 6.15 and 6.26, respectively. For the same molecule, the Selectivity in experiment [3] turned out to be 0.7.
On to `Fc1ccc(C(OCCC2CCN(CCCc3ccccc3)CC2)c2ccc(F)cc2)cc1`, for which the negative-log IC50 (pIC50) in experiment [1] was 7.78; in experiment [2], 7.26. The Selectivity in experiment [3] came to 3.3.
As for `Clc1ccc(C(OCCC2CCN(CCc3ccccc3)CC2)c2ccc(Cl)cc2)cc1`, the figures for the pIC50 in experiment [1] and in experiment [2] were 6.94 and 6.38, respectively. This molecule also yielded a Selectivity in experiment [3] of 3.6.
Consider `Clc1ccc(C(OCCC2CCN(CCCc3ccccc3)CC2)c2ccc(Cl)cc2)cc1`, for which the negative logarithm of the IC50 (pIC50) in experiment [1] is 7.19; in experiment [2], 6.65. In experiment [3], this molecule had a Selectivity of 3.5.
Taken in the same sequence, the figures for `c1ccc(CN2CCC(CCOC(c3ccccc3)c3ccccc3)CC2)cc1` were 7.82, 6.13 and 49.
Turning to `Fc1ccc(C(OCC2CCN(Cc3ccccc3)CC2)c2ccc(F)cc2)cc1`, the negative logarithm of the IC50 (pIC50) in experiment [1] is 6.90; in experiment [2], 6.12. In experiment [3], this molecule registered a Selectivity of 6.
For `Fc1ccc(C(OCC2CCN(CCCc3ccccc3)CC2)c2ccc(F)cc2)cc1`, the pIC50 in experiment [1] is 7.89; in experiment [2], 6.95. In experiment [3], this molecule returned a Selectivity of 8.6.
For `Brc1ccc(C(OCCC2CCN(CCc3ccccc3)CC2)c2ccc(Br)cc2)cc1`, the pIC50 in experiment [1] was 6.42; in experiment [2], 6.20. The Selectivity in experiment [3] is 1.6.
The matching figures for `COc1ccc(C(OCCC2CCN(CCCc3ccccc3)CC2)c2ccc(OC)cc2)cc1`: 6.59, 6.47 and 1.3.
On to `Cc1ccc(C(OCCC2CCN(CCc3ccccc3)CC2)c2ccc(C)cc2)cc1`, for which the negative-log IC50 (pIC50) was 6.51 in experiment [1] and 6.05 in experiment [2]. In addition, in experiment [3], the Selectivity was found to be 2.8.
Regarding `Fc1ccc(C(OCC2CCN(CCc3ccccc3)CC2)c2ccc(F)cc2)cc1`, the pIC50 is 7.87 in experiment [1] and 6.63 in experiment [2]. In experiment [3], this molecule had a Selectivity of 17.5.
For `c1ccc(CCN2CCC(COC(c3ccccc3)c3ccccc3)CC2)cc1`, the pIC50 in experiment [1] was 6.97; in experiment [2], 6.34. Further, in experiment [3], the Selectivity came to 4.2.
Taken in the same sequence, the figures for `Fc1ccc(C(OCCC2CCN(Cc3ccccc3)CC2)c2ccc(F)cc2)cc1` were 8.01, 6.70 and 20.
Taken in the same sequence, the figures for `c1ccc(CCCN2CCC(CCOC(c3ccccc3)c3ccccc3)CC2)cc1` were 7.92, 6.63 and 20.
As to `Fc1ccc(C(OCCC2CCN(CCc3ccccc3)CC2)c2ccc(F)cc2)cc1`, in experiment [2], the negative logarithm of the IC50 (pIC50) was 7.50.
On to `c1ccc(CCCN2CCC(COC(c3ccccc3)c3ccccc3)CC2)cc1`, for which the pIC50 in experiment [1] is 7.84; in experiment [2] it was 7.24. In addition, the Selectivity in experiment [3] worked out at 4.
As to `c1ccc(CCN2CCC(CCOC(c3ccccc3)c3ccccc3)CC2)cc1`, in experiment [2], the negative logarithm of the IC50 (pIC50) is 6.99.
Take `Brc1ccc(C(OCCC2CCN(CCCc3ccccc3)CC2)c2ccc(Br)cc2)cc1`: the values for the pIC50 in experiment [1] and in experiment [2] were 6.80 and 6.08, respectively. The same molecule had a Selectivity in experiment [3] of 5.2.

(Values after ChEMBL document CHEMBL1129478, “Structure-activity relationship studies of novel 4-[2-[bis(4-fluorophenyl)methoxy]ethyl]-1-(3-phenylpropyl)piperidine analogs: synthesis and biological evaluation at the dopamine and serotonin transporter sites” (J Med Chem, 1996).)
